Sampled rows, rich in hits. Any-hit rate of the full collection: about 2.3%.
TRPC4 agonist – activators of mouse TRPC4 channel. Q9QUQ5. HEK293 TRPC4beta/mu-opioid, Fluo4 calcium fluorescence; active compounds read high. B-score at 10 µM. 310,000 compounds, 0.49% hits. AID 2237;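 active = B-score above 5 SD of library B-scores, and initial fluorescence ratio not above library mean plus 5 SD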;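 note: positive B-score marks a calcium rise read as TRPC4 activation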
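Assay system: HEK293 cells stably co-expressing mouse TRPC4beta and mu-opioid receptor / Timing: Fluo4 dye loading 45 min at room temperature, 110 s recording / Signal: Fluo4 calcium-sensitive dye fluorescence, kinetic, 1 Hz baseline / Read-out: integrated baseline-normalised fluorescence ratio, converted to per-well B score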
TRPC6 activator – mouse TRPC6 channel activation; HEK293-TRPC6 membrane potential dye fluorescence; active compounds read high; B-score at 10 µM; AID 2550; 310,000 compounds, 0.13% hits; Q61143;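 active = B-score of the integrated fluorescence ratio above library mean plus 3 SD, and starting fluorescence ratio within library mean plus 5 SD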;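 note: higher score means more depolarization so channel activation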
Target sequence (Q61143 whole entry, looked up): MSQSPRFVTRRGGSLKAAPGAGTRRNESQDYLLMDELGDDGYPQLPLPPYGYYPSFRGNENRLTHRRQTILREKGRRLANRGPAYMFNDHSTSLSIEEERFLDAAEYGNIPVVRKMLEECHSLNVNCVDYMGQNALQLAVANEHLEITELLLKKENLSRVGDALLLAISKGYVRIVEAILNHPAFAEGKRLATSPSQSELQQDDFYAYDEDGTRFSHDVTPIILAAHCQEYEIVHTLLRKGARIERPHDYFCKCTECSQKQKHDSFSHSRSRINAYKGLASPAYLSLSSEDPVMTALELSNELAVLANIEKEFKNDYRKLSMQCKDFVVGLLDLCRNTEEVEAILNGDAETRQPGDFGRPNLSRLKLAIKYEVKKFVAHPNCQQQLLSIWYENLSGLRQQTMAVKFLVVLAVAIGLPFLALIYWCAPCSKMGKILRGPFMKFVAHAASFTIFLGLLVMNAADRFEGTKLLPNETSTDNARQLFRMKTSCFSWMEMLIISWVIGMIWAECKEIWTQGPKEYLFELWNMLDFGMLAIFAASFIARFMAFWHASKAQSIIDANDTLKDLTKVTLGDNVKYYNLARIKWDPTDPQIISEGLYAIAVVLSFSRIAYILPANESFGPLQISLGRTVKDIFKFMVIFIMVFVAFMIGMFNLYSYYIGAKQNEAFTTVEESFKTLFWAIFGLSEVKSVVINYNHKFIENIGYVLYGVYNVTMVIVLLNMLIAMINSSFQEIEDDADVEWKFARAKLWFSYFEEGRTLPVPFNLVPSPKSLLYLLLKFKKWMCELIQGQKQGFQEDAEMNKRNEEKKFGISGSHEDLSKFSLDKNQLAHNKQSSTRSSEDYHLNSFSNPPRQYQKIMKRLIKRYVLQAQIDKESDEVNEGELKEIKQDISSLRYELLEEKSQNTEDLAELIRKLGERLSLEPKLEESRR
TRPC4 block – blocks the mouse TRPC4 cation channel; 300,000 compounds, 0.39% hits; Q9QUQ5; B-score at 10 µM; AID 2247; HEK293 TRPC4beta/mu-opioid, DAMGO-evoked Fluo4 calcium flux; active compounds read low;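 active = B-score over 3 SD under the library average, no early fluorescence shift, positive overall ratio signal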
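Test system – stable TRPC4beta/mu-opioid receptor HEK293 cells · Probe or stimulus – DAMGO, a submaximal dose followed by a maximal one · Dosing – one concentration per compound · Signal – Fluo4 calcium fluorescence by kinetic imaging, 5 s 1 Hz baseline · Evaluation – per-well B score of integrated baseline-normalized Fluo4 ratio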
TRPC4 PAM – TRPC4 (mouse) allosteric potentiation | Q9QUQ5 | HEK293 TRPC4beta/mu-opioid, DAMGO EC20, Fluo-4 Ca2+ flux; active compounds read high | B-score at 10 µM | 310,000 compounds, 0.42% hits;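 active = B-score of calcium response area above 5 SD of library B-scores, with initial fluorescence ratio within 5 SD of library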;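 note: B-score of integrated fluorescence ratio over time as area under calcium response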
TRPC6 inh – mouse TRPC6 channel inhibition; HEK293-TRPC6, membrane potential dye, ACh-evoked depolarization; active compounds read low; B-score at 10 µM; 310,000 compounds, 1.1% hits; AID 2553;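 active = B-score under library mean minus 3 SD, initial fluorescence not abnormally high, positive integrated signal ratio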;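 note: B-score derived from integrated fluorescence ratio over the kinetic read; more negative B-score means stronger inhibition of depolarization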
TRPC4 sel inh 2 – second selectivity test of TRPC6 inhibitors: effect on mouse TRPC4; shares compounds with TRPC6 inh; HEK293 TRPC4/MOR, membrane potential dye fluorescence; channel activated by saturating DAMGO dose; inhibition, % at 10 µM; 920 compounds, 42% hits; AID 2776;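 active = compounds whose fluorescence signal differed from control wells by over 3 SD, either direction, in both duplicate plates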
TRPC4 spec – mouse TRPC4 off-target activity of TRPC6 inhibitors. shares compounds with TRPC6 inh. HEK293 TRPC4/mu-opioid, membrane potential fluorescence. activity change, negative = inhibition, % at 10 µM. 920 compounds, 61% hits. AID 2777;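 active = rise or fall in signal beyond 3 SD of buffer-only wells in both replicate plates, either sign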;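 note: integrated kinetic ratio of fluorescence range over baseline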
HEK293 MPD ctr 2-1 – second check of TRPC6 inhibitor effects in parental HEK293 cells | shares compounds with TRPC6 inh | parental HEK293 membrane potential dye fluorescence; maximal acetylcholine challenge after compound addition | signal change vs control, % at 10 µM | 920 compounds, 31% hits | AID 2779;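 active = membrane potential signal moving either way by over 3 SD of the maximum-effect control, in both duplicate plates, meaning non-specific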
HEK293 MPD ctr-1 – counter-screen for TRPC6 inhibitors: effect in parental HEK293 cells | shares compounds with TRPC6 inh | parental HEK293 membrane potential dye fluorescence | membrane potential signal change, % at 10 µM | 920 compounds, 60% hits;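 active = membrane potential signal shifting up or down by more than 3 SD of buffer-only wells, on both duplicate plates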
HEK293 MPD ctr-2 – parental HEK293 nonspecific activity of TRPC6 modulators. shares compounds with TRPC6 inh. membrane potential dye fluorescence. 2,400 compounds, 51% hits. membrane potential signal change, % at 10 µM;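 active = membrane potential signal moves up or down beyond 5 SD from buffer-only wells, on both duplicate plates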
HEK293 MPD ctr 2-2 – parental HEK293 nonspecific activity of TRPC6 modulators, second screen. shares compounds with TRPC6 inh. membrane potential dye fluorescence; after compound, maximal acetylcholine stimulation. inhibition, % at 10 µM. 2,400 compounds, 14% hits. AID 488926;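 active = membrane potential signal drops by more than 5 SD from the mean control signal, in both duplicate plates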;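 note: plate controls were acetylcholine ECmax control wells for no effect and buffer only wells for full effect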
TRPC4 ctr mod – tests whether TRPC6 modulators also affect mouse TRPC4; 2,400 compounds, 69% hits; percent change from control (negative = decrease, positive = increase), % at 10 µM; shares compounds with TRPC6 inh; HEK293 TRPC4/mu-opioid, membrane potential fluorescence;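 active = membrane potential signal moved up or down beyond 5 SD of buffer control wells, in both duplicate plates, actives on both sides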;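 note: plate controls were assay buffer wells for no effect and DAMGO maximal-effect wells for full effect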
TRPC4/MOR inh 2 – second check of whether TRPC6 modulators also affect mouse TRPC4. 2,400 compounds, 55% hits. AID 488928. inhibition, % at 10 µM. HEK293 TRPC4/mu-opioid, membrane potential dye fluorescence; stimulated with maximal-effect DAMGO. shares compounds with TRPC6 inh;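 active = drop in membrane potential signal beyond 5 SD of the control wells in both duplicate plates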;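 note: TRPC4 counter screen for TRPC6 hits run under conditions tuned for TRPC6 not TRPC4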
TRPC6 inh conf – mouse TRPC6 inhibitor confirmation; shares compounds with TRPC6 inh; HEK293-TRPC6, membrane potential dye, ACh-evoked depolarization; inhibition, % at 10 µM; 3,300 compounds, 43% hits;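 active = fluorescence ratio falls more than 5 SD below the full-stimulation control mean, in both duplicate runs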;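 note: integrated fluorescence ratio of peak minus minimum over baseline after agonist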
TRPC6 act conf – mouse TRPC6 activator confirmation. HEK293-TRPC6 membrane potential dye fluorescence, FDSS. 2,800 compounds, 11% hits. shares compounds with TRPC6 inh. activation, % at 10 µM. AID 488961;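 active = ratio signal rise beyond 5 SD above unstimulated control wells' mean, seen in both duplicate runs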;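 note: plate controls were buffer EC0 wells for no effect and acetylcholine ECmax response for full effect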
An asterisk follows results filed as active; i = inactive; x = no result shown.

SMILES | TRPC4 agonist | TRPC6 activator | TRPC4 block | TRPC4 PAM | TRPC6 inh | HEK293 MPD ctr-2 | HEK293 MPD ctr 2-2 | TRPC4 ctr mod | TRPC4/MOR inh 2 | TRPC6 inh conf | TRPC6 act conf | others
CCn1cc(/C=N\NC(=O)c2cc(-c3ccccc3OC)nc3ccccc23)c(C)n1 | i | i | i | i | i | x | x | x | x | x | x
COc1ccc([C@@H]2[C@@H]3C(=O)N(C(C)(C)C)C(=O)[C@@H]3[C@]3(Cc4ccccc4)C(=O)N(c4ccc(Br)cc4)C(=O)N23)cc1 | i | i | i | i | -6.08* | i | i | i | i | i | i
Nc1nc(Nc2cccc(F)c2)nc2ccccc12 | i | i | i | i | -13* | x | x | x | x | 90.2%* | i | TRPC4 sel inh 2=22.5%*;TRPC4 spec=-33.0%*;HEK293 MPD ctr 2-1=-37.0%*;HEK293 MPD ctr-1=-493.0%*
CCC(OCC(O)CN1CCN(CCN2C(=O)c3cccc4cccc(c34)C2=O)CC1)c1ccccc1 (stereo not drawn) | i | i | i | i | -6.12* | -90.0%* | i | -29.0%* | 77.0%* | 59.5%* | i
Cc1cccc(C(=O)NNC2=C(C(=O)C(F)(F)F)CCC2)c1O | i | i | i | i | -7.56* | x | x | x | x | i | i | TRPC4 sel inh 2=i;TRPC4 spec=-12.1%*;HEK293 MPD ctr 2-1=i;HEK293 MPD ctr-1=-190.5%*
CC(=O)c1ccc(Nc2cc(C)nc3ccc(C)cc23)cc1 | i | i | i | i | -9.47* | x | x | x | x | i | i | TRPC4 sel inh 2=77.0%*;TRPC4 spec=-12.1%*;HEK293 MPD ctr 2-1=14.0%*;HEK293 MPD ctr-1=-275.5%*
CN(C)C(=O)N1CCCC(C(=O)NCc2ccccc2Cl)C1 (stereo not drawn) | i | i | i | i | -5.29* | i | i | i | i | i | i
CCC(=O)N(CCc1ccccc1)Cc1cc2cccc(C)c2[nH]c1=O | i | i | i | i | i | x | x | x | x | x | x
C/C(Cc1ccccc1)=N\NC(=O)CNC(=O)Cc1ccc(Cl)cc1 | i | i | i | i | i | x | x | x | x | x | x
O=C(Cc1ccc([N+](=O)[O-])cc1)NCc1ccccn1 | i | i | i | i | i | x | x | x | x | x | x
CCCOc1cc(N(CC)CC)ccc1/C=C(/C#N)c1nc2ccc(C)cc2[nH]1 | i | i | i | i | i | x | x | x | x | x | x
CCOC(=O)COc1ccc(S(=O)(=O)NC2CC2)cc1 | i | i | i | i | i | x | x | x | x | x | x
CCOC(=O)CNC(=O)Cn1cnc2c(nnn2-c2ccc(OC)cc2)c1=O | i | i | i | i | -9.52* | x | x | x | x | i | i | TRPC4 sel inh 2=i;TRPC4 spec=i;HEK293 MPD ctr 2-1=i;HEK293 MPD ctr-1=i
COc1cccc(CN2C(=O)C(C)N(C(=O)c3c(F)cccc3F)c3ccccc32)c1 (stereo not drawn) | i | i | i | i | i | x | x | x | x | x | x
N#Cc1nc(Cc2cccc3ccccc23)oc1NCCN1CCCCC1 | i | i | i | i | -5.15* | 106.0%* | i | 10.5%* | 63.0%* | i | x
COc1cc(Br)cc2cc(C(=O)OC3CCN(C)CC3)c(=O)oc12 | i | i | i | i | -12.1* | x | x | x | x | i | i | TRPC4 sel inh 2=72.5%*;TRPC4 spec=-24.7%*;HEK293 MPD ctr 2-1=i;HEK293 MPD ctr-1=-472.5%*
CCc1ccc(N=C2N=C(N)c3ccccc32)cc1 | i | i | i | i | -7.84* | x | x | x | x | 70.6%* | i | TRPC4 sel inh 2=27.5%*;TRPC4 spec=-21.1%*;HEK293 MPD ctr 2-1=i;HEK293 MPD ctr-1=-465.0%*
C/C(N)=C(/C#N)C(=O)COC(=O)c1ccncc1 | i | i | i | i | i | x | x | x | x | x | x
O=C(CN1CCCC1)Nc1ccc(-c2nc3cc(NC(=O)CN4CCCC4)ccc3o2)cc1 | i | 11.8* | i | i | i | 218.5%* | i | 27.5%* | i | i | 76.0%*
Cc1nc2c(c(C)nn2-c2ccccc2)c(C)c1CCC(=O)Nc1ccc(CN2CCCC2)cc1 | i | i | i | i | i | x | x | x | x | x | x
NC(=O)CN1C(=O)NC2(CCCc3sccc32)C1=O (stereo not drawn) | i | i | i | i | i | x | x | x | x | x | x
CCC(C)n1c(=N)c(C#N)cc2c(=O)n3cc(C)ccc3nc21 (stereo not drawn) | i | i | i | i | -6.89* | i | i | i | i | i | i
CCCN1CCC(NC(=S)Nc2ccc(S(N)(=O)=O)cc2)CC1 | i | i | i | i | i | x | x | x | x | x | x
Nc1nc(N2CCN(c3ccccn3)CC2)nc2ccccc12 | i | i | i | i | -6.87* | x | x | x | x | 61.6%* | i | TRPC4 sel inh 2=49.0%*;TRPC4 spec=-18.8%*;HEK293 MPD ctr 2-1=i;HEK293 MPD ctr-1=-232.5%*
COc1ccccc1-c1ccc(/C=C2\C=CC(=O)O2)o1 | i | 30.9* | i | i | i | 706.0%* | i | 204.0%* | i | i | 121.0%*
O=C(CSCc1ccc(F)cc1)N1CCN(c2ccc(F)cc2)CC1 | i | i | i | i | -5.37* | i | i | i | i | i | i
COc1cc(OC)c2c(-c3ccccc3)cc(=O)oc2c1C(CCN1CCN(c2ccccc2)CC1)c1ccc(N(C)C)cc1 (stereo not drawn) | i | i | i | i | i | x | x | x | x | x | x
CC(C)C(O)(C#CCN1CCCC1)c1ccccc1 (stereo not drawn) | i | i | i | i | -5.94* | i | 64.5%* | 11.0%* | i | 67.5%* | x

Source: PubChem BioAssay
